According to ChEMBL document CHEMBL1212777, “Novel VIM metallo-beta-lactamase variant from clinical isolates of Enterobacteriaceae from Algeria” (2010):

Assays:
[1] = system: Escherichia coli BL21(DE3); experiment: Ratio of Kcat to Km for Escherichia coli BL21 DE3 beta-lactamase VIM-19 by microacidimetric method
Method in brief: (§1)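 Enzyme overexpressed from modified pET9a in E. coli BL21(DE3), released by sonication, and purified on Q Sepharose (20 mM Tris-HCl pH 7.4, 0–500 mM NaCl gradient) then Superose 12. Protein measured by Bio-Rad assay against a BSA standard.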

[2] = system: Escherichia coli BL21(DE3); experiment: Hydrolytic activity of Escherichia coli BL21 DE3 beta-lactamase VIM-19 by microacidimetric method; method in brief: as §1

CC(=O)OCC1=C(C(=O)O)N2C(=O)[C@@H](NC(=O)Cc3cccs3)[C@H]2SC1
kcat/Km [1]: 1.4e+06 M⁻¹ s⁻¹
kcat [2]: 21.2 s⁻¹

CC(C)(O/N=C(\C(=O)N[C@@H]1C(=O)N2C(C(=O)[O-])=C(C[n+]3ccccc3)CS[C@H]12)c1csc(N)n1)C(=O)O
kcat/Km [1]: 70000 M⁻¹ s⁻¹
kcat [2]: 6.3 s⁻¹

CC1(C)S[C@@H]2[C@H](NC(=O)Cc3ccccc3)C(=O)N2[C@H]1C(=O)O
kcat/Km [1]: 3.6e+06 M⁻¹ s⁻¹
kcat [2]: 206 s⁻¹

CC1(C)S[C@@H]2[C@H](NC(=O)[C@H](C(=O)O)c3ccsc3)C(=O)N2[C@H]1C(=O)O
kcat/Km [1]: 700000 M⁻¹ s⁻¹
kcat [2]: 45.8 s⁻¹

CC1(C)S[C@@H]2[C@H](NC(=O)[C@H](N)c3ccc(O)cc3)C(=O)N2[C@H]1C(=O)O
kcat/Km [1]: 3.3e+06 M⁻¹ s⁻¹
kcat [2]: 112 s⁻¹

CCN1CCN(C(=O)N[C@@H](C(=O)N[C@@H]2C(=O)N3[C@@H]2SC(C)(C)[C@@H]3C(=O)O)c2ccccc2)C(=O)C1=O
kcat/Km [1]: 4.3e+06 M⁻¹ s⁻¹
kcat [2]: 160 s⁻¹

CO/N=C(\C(=O)N[C@@H]1C(=O)N2C(C(=O)O)=C(COC(C)=O)CS[C@H]12)c1csc(N)n1
kcat/Km [1]: 950000 M⁻¹ s⁻¹
kcat [2]: 34.3 s⁻¹

CO/N=C(\C(=O)N[C@@H]1C(=O)N2C(C(=O)O)=C(COC(N)=O)CS[C@H]12)c1ccco1
kcat/Km [1]: 400000 M⁻¹ s⁻¹
kcat [2]: 5.3 s⁻¹
